Measured values taken from the EternaBench riboswitch data.

Tested on: MS2 coat protein
Test: apparent Kd, MS2 coat protein; higher = weaker binding; RNA-MaP array; FMN 200 µM where present
In short: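 The apparent Kd is the median of filtered binding-curve fits, one per cluster, to green signal normalised to red-channel RNA signal and control-cluster median Fmax. The clusters were on Illumina sequencing chips, and stalled E. coli RNA polymerase had transcribed the designs on them. Titration used SNAP-549-labelled MS2 coat protein from 0.7 or 1.5 nM, doubling to 3 µM, without and then with constant ligand, in 100 mM Tris-HCl pH 7.5, 80 mM KCl, 4 mM MgCl2, BSA, DTT, yeast tRNA and Tween-20.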

[1] = designed as: OFF switch for flavin mononucleotide, no ligand
[2] = ligand present: flavin mononucleotide, designed as: OFF switch for flavin mononucleotide
[3] = ligand present: flavin mononucleotide, designed as: ON switch for flavin mononucleotide
[4] = designed as: ON switch for flavin mononucleotide, no ligand

Row | Sequence | apparent Kd [1] [nM] | apparent Kd [2] [nM] | apparent Kd [3] [nM] | apparent Kd [4] [nM]
1 | AGAAAACAUGAGGAUCACCCAUGUGAGGAUAUGCAAAUAUAUACGAAAGAUUAUAAAAGCAGAAGGCACAAAAG | 111 | 130 |  | 
2 | GCUGCAUGUGAGAAGGCGAUCAUGAAACAUGAUCGAGGAUAUCAUGUAAACAUGAGGAUCACCCAUGUAUGGGUAUUAAGCAGC |  |  | 59.3 | 
3 | CGUAAGAUGCAGAAGGUGUUAGCUAGAGCUACGACAUGAGGAUCACCCAUGUACUAGAAACAGUACAAGGAUAUGCAUCUUACG |  |  | 6.56 | 17.3
4 | AUGUAGUGCGAAGGAUAUGCGACUGCCUCGGCCGCAGAAGGUCGCACAUGAGGAUCACCCAUGUGCGGUGCAAAGAGUGGUUCU | 111 | 76.3 |  | 
5 | AGCGAUGCAGGAUAUCCGCGGCUACACAUGAGGAUCACCCAUGUUAGGGUCGUGUUGCCAGGAGAAGGGCAAGGAU | 28.8 | 78.1 |  | 
6 | AGCGUGUGAGGAUAUGCGGACUCCGGUAAAUCUGGAGUCCAGUAGAAGGCACAUGAGGAUCACCCAUGUGAGAU | 35.8 | 124 |  | 
7 | GGAUCUGCAGGAUAUAUAAAAUGGCGUGAUGGAUUGUCUGUACAUGAGGAUCACCCAUGUAGAAGGGCGUUCCA | 29.1 | 58.3 |  | 
8 | CUACCUUAUGAGAAGGCGAUUAUGAAACAUGAUCGAGGAUAUCAUGUAAACAUGAGGAUCACCCAUGUAUGGGUAUUAUGGUAA |  |  | 32.8 | 211
9 | AGGAGGUCAGGAUAUGCAUGGCGGGACUUGCGUCGUGGCGUGCAGAAGGGACAUGAGGAUCACCCAUGUGGAGC | 66.4 | 106 |  | 
10 | GGUGCGUCUGUGAGGAUAUGCUGGUCCUUGGAUCAGCAGAAGGCACAUGAGGAUCACCCAUGUGGUGUCGUACC | 233 | 129 |  | 
11 | GAGCGAAAGCUCAAUGUCGAUAGCAGAAGGACAUCCUUCAACAUGAAAACAUGAGGAUCACCCAUGUAGGAUAUGCUAUCGACU | 5.32 | 5.84 |  | 
12 | CACUCACAUGAGGAUCACCCAUGUCCUAGCAGGUCAGGAUAUAGCUCGGAUGCGUUGAGUCUAGAAGGGACAGGUU |  |  | 63.6 | 184
13 | GGUGUGUUAGGAUAUCGCGGCGGCGGCGUUUGUUGUUGUUGUGAGAAGGAACAUGAGGAUCACCCAUGUGCGCC | 27.3 | 75.5 |  | 
14 | CGAGAGGCAGGAUAUAGUAUUUGCGACAUGAGGAUCACCCAUGUAUAUACAGUCGCUCCGUUAGAAGGGCCAUUUC | 22.8 | 33.2 |  | 
15 | AUCGUGUUAGGAUAUGCAUGUCGCUGGGUAGCUAGCGAUAGGCAGAAGGAACAUGAGGAUCACCCAUGUUCGGG | 158 | 78 |  | 
16 | GCACAUUUGUAAGGAUAUACAACAUGAGGAUCACCCAUGUGUUGGAAUUUAGUAGAAGGUACAGACAUGAGGAUCACUUUUGUA |  |  | 102 | 174
17 | UUAGUCAUGUAAGGAUAUCCGAUGCGAAGCGUUGGAGAAGGUACAUGAGGAUCACCCAUGUUCUGCGUCUGAGUACAGAUGCUA | 494 | 174 |  | 
18 | AGUAUGAGAGGAUAUACUAAUAAACAUGGAAACAUGAAGGGACAUGAGGAUCACCCAUGUAGAAGGCUCGUACA | 55.6 | 177 |  | 
19 | AUGCAGGGCGAGAAGGAGCGACAUGAGGAUCACCCAUGUAUCUUCAACUCGCUAGGAUAUCGGGUUGUAUUGAAAAUUAUUGAA | 4.86 | 5.5 |  | 

Row | Sequence | apparent Kd [1] [nM] | apparent Kd [2] [nM] | apparent Kd [3] [nM] | apparent Kd [4] [nM]
20 | AUAGCACAUGAGGAUCACCCAUGUGAGGAUAUUAGACCAUGGCUCUCAAAGACCAUGCUGAGAAGGCACUCGGG | 35.5 | 82.5 |  | 
21 | ACAUGUUAUGUAGGAUAUUAUACACAUGAGGAUCACCCAUGUAACCGGAGGCUUUACUAUGAGUAUGAGAAGGGUAUGAACAUG | 138 | 145 |  | 
22 | CUAUGAGGAAUAGGAUAUUCGAUCAUGAGGAUAGAAGAAGGGUUACAUGAGGAUCACCCAUGUAUGCACAUGAGGAUCCCUUAG | 235 | 226 |  | 
23 | GGAGCUCCUGACAUGAGGAUCACCCAUGUUCACUUAUUAAAUCAGGAUAUCGUCUCGAAACGAGACGAGAAGGGAUAUGCUCCU |  |  | 7.01 | 7.67
24 | AUAAAACAUGAGGAUCACCCAUGUCAACAAAAUCGAGGAUAUGGACAGACUUCGGUCUGUCCAGAAGGCGAAUAAU |  |  | 14.6 | 13.7
25 | GGAGGACAUGAGGAUCACCCAUGUGGAUGAUCGCUAGGAUAUGCGUAAAGGAGGAGUGGUGCAGAAGGAGUGGGAU |  |  | 360 | 464
26 | GUCUUCCUAGGAUAUACAUGAGGAUCACCCAUGUACAGUUUCGUCUAAGGAUACUCGCGUAGAAGGAGGUGGAU | 21.9 | 42.7 |  | 
27 | GCCGUGAUAGCAGGAUAUGCUCCGGUUGCUCAUACAUGAGGAUCACCCAUGUCACGUGCGGUGGUGCAGAAGGGUUGAAGCGAU |  |  | 209 | 764
28 | GGUGGACAUGAGGAUCACCCAUGUGAGGAUAUCGGCCGGUUCGCGGUGGCUGGCGUCUCGAGAAGGCACAUAGU | 99.1 | 139 |  | 
29 | GGCUACGUUUCGUAGCAGCUAGGUGAGGAUAUUCAAUUUUUCACAUGAGGAUCACCCAUGUAUGUGAAGAAGGCGCCUAGAAAU |  |  | 5.04 | 11.8
30 | CAGCCCUGAGGAUAUCCAUCCUUGUACAUGAGGAUCACCCAUGUUUUCCUCUGGGCUUUUGGAGAAGGCAGGUAUC | 78.3 | 82.3 |  | 
31 | CUUGUGUUAGGAUAUGCGCCCUGCAGAAGCAGGGCCAGAGAGCAGAAGGAACAUGAGGAUCACCCAUGUGUGAC | 65.5 | 53.7 |  | 
32 | GUGCAUUCGUAGAAGGGUGACAUGAGGAUCACCCAUGUGCGCUGAGCUCAAGAUGCACCAGCGCCACAGGAUAUACGAAGCACC |  |  | 84 | 54.3
33 | UAAAUUUUAUGAUAUUAUGACAGUAGAAGGCUAUACAUGUUGAUACAUGAGGAUCACCCAUGUAUAGAGGAUAUAUACAAUUAU | 1050 | 315 |  | 
34 | ACUAAGGAGGUAGGAUAUUGUGUGGUGGCCGGGCUCCCACGGCGAGCGGCACAAGAAGGAUCCCAACAUGAGGAUCACCCAUGU |  |  | 26.1 | 48.9
35 | AAUACAUGAGGAUCACCCAUGUGCAUUGUUUAAGAGGAAGCACAGGAUAUGCAGCCAAUCGGUUAGCAGAAGGGUGACUUCAAC |  |  | 81.6 | 85.2
36 | UAAACAUGAGGAUCACCCAUGUUAUGAUCGGUUGAUGAAUGUGAGGAUAUACUUAAUUUUAUGGAGUAGAAGGCACUGGGUUCU |  |  | 30 | 29.1
37 | GGAAAACAUGAGGAUCACCCAUGUGAGGAUAUCGAUGUCCAACCCAAAGUGCGGGACUCGAGAAGGCACUUGGA | 45.7 | 31.5 |  | 
38 | ACGAAACAUGAGGAUCACCCAUGUGCUUAAAGUGUAGGAUAUGGGAUAGCCUAGGUAGUCUCAGAAGGGCACCAAU |  |  | 22.5 | 45.1

Row | Sequence | apparent Kd [1] [nM] | apparent Kd [2] [nM] | apparent Kd [3] [nM] | apparent Kd [4] [nM]
39 | GAGCCAUCGUGAGAUGGCUAACAUACAUGAGGAUCACCCAUGUAGGAUAUCGAUUGCUUUGCAGUCGAGAAGGACAUGUUUAAU | 26.3 | 43.1 |  | 
40 | AAUAUAUUAAGUGAGGAUAUCAUAGAAAAAACAUGAGGAUCACCCAUGUGGGAAACCUGGUCGGGUGAGAAGGCACUUAAUAUAU |  |  | 88.4 | 992
41 | AGUAACAGAGGAUAUACUAUUUUAUGUGUUUAUUGUUUUAAACAUGAGGAUCACCCAUGUAGAAGGCUGAAUAA | 29.4 | 40.5 |  | 
42 | UGUGCGUAUGUGAGGAUAUGCUGGUCCUUGGAUCGGCAGAAGGCACAUGAGGAUCACCCAUGUGGUGUCGUUCC | 144 | 57.8 |  | 
43 | ACAUACAUUCGAGGAUAUCGGUGAACAAAUUAACGAGAAGGCGAUAAAAUUUUUAAUCUUAUGAACAUGAGGAUCACCCAUGUA |  |  | 18.5 | 21.3
44 | AAGAAGUCAGGAUAUCCUGCUCGUCACUUGCGUGAUGAGUAGGAGAAGGGACAUGAGGAUCACCCAUGUAAAGC | 46.4 | 43.1 |  | 
45 | GGUUGGCGAGGAUAUACAUGAGGAUCACCCAUGUGGUCCUAAGAUAAAAUAGACCUUUGUAGAAGGCGCGGGUC | 136 | 122 |  | 
46 | AACUGACAUGAGGAUCACCCAUGUCAGGAUAUGCUUCAUAAAAACAAACAAAAAUGAUGCAGAAGGGACAUGGA | 16.6 | 41.6 |  | 
47 | CAUCCACAUGAGGAUCACCCAUGUCAGGAUAUCUAUCAUAGCAUCGAAAGAUGCGGGUAGAGAAGGGACAAACC | 12.9 | 20.2 |  | 
48 | UGUGCGUUGAUCUUCGAUCGGUGUACAUGAGGAUCACCCAUGUAGGAUAUUCAAAGACGCAGAUAGGAGAAGGACAUUGGUUUU | 16.8 | 20 |  | 
49 | GCGUAAUAGGUGUAGCUAGUCAUUCAAGAAGGGUGGAGAACAUGAGGAUCACCCAUGUAGUUUAUACAGGAUAUUGAUAUACGC |  |  | 138 | 552
50 | CUGUUAUAGGUCCAUUUUAACAACAUGAGGAUCACCCAUGUGCAGGAUAUCGUGUUAAUUUUCAUCGAGAAGGGCAUAGUCACG | 27.2 | 58.4 |  | 
51 | CCAUGUUAGCAGGAUAUGCAAUUAUUCUUUUAAGCAGAAGGGCUUACAUGAGGAUCACCCAUGUAACAUUUCAU | 17.3 | 85.4 |  | 
52 | AGACAUACUCAAGGAUAUCGUCGUACAUGAGGAUCACCCAUGUCGCACUUCUAAAGAGAAGUUGGCGAGAAGGUGAGGUUCGUU |  |  | 7.76 | 18.8
53 | GUUGCUUUCCGAGGAUAUUCAGGGCGUGGCUAUACAUGAGGAUCACCCAUGUGGCGGAAGCCUAGGGAGAAGGCGGGCUGCUUC |  |  | 16.3 | 18.4
54 | CAGCCCUGAGGAUAUCCAUCCUUGUACAUGAGGAUCACCCAUGUUCUCCUCUGGGCUUUGGGAGAAGGCAGGUAUC | 59.6 | 58.7 |  | 
55 | AGAUGGUAGAGAGGAUAUCAUGUGCUGACAUGAGGAUCACCCAUGUAGGGACGUCGGUCCAAUUAUGAGAAGGCUCUACCAUCA |  |  | 50.8 | 81.7
56 | AAUGCCGUAGGAUAUAUAUGGCAGAUCGCACGUCCUGAAAGACAUGAGGAUCACCCAUGUAGAAGGGCGGAAAC | 14.7 | 17 |  | 
